Results as given in ChEMBL document CHEMBL1129428 (J Med Chem, 1996).

Columns and labels:
Mus musculus [1] = experiment: Anticonvulsant activity after intraperitoneal injection into mice by using MES screen test after 0.5 hr; type: functional
Mus musculus [2] = experiment: Anticonvulsant activity after intraperitoneal injection into mice measured in a maximal electroshock scree (MES) screen; type: functional
Mus musculus [3] = experiment: Anticonvulsant activity after intraperitoneal injection into mice by using scPTZ screen after 0.5 hr; type: functional
Mus musculus [4] = experiment: Compound was tested for anticonvulsant activity after intraperitoneal injection into mice by using MES screen test after 1 hr; type: functional; conditions: ip
In short: (§1)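 Quantitative intraperitoneal mouse testing in the MES, scPTZ or rotorod neurotoxicity screens at the peak time given for each compound (0.25–2 h). ED50 or TD50 reported in mg/kg with 95% CI and slope (SE).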

[5] = Compound was tested for toxicity after intraperitoneal injection into mice by using neurotoxicity screen test after 2 hr; type: organism-based; conditions: mouse, in vivo, ip; in short: as §1
Rattus norvegicus [6] = experiment: Compound was tested for anticonvulsant activity after Oral Administration into Rats by using MES screen test after 0.25h,dose 12.5 mg/kg; No activity was demonstarted; type: functional, organism-based; design: dose 12.5 mg/kg
In short: (§2)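 Rats received the compound orally. […] Rats were tested in the MES screen at 0.25, 0.5, 1, 2 and 4 h. Each value is the number of rats protected out of 4. The test followed NINDS procedures.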

Rattus norvegicus [7] = experiment: Compound was tested for anticonvulsant activity after Oral Administration into Rats by using MES screen test after 4h,dose 12.5 mg/kg; number of rats out of four which were protected; type: functional; in short: as §2
Rattus norvegicus [8] = experiment: Anticonvulsant activity after oral administration into rats; type: functional; design: concentration or dose not given beside the values
Rattus norvegicus [9] = experiment: Compound was tested for anticonvulsant activity after Oral Administration into Rats by using MES screen test after 1h,dose 12.5 mg/kg; number of rats out of four which were protected; type: functional; in short: as §2
Rattus norvegicus [10] = experiment: Compound was tested for anticonvulsant activity after Oral Administration into rat by using MES screen test after 4 hr; type: functional
In short: (§3)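 Rats dosed orally, typically at 50 mg/kg first, then mostly 12.5 mg/kg (some compounds at 30 mg/kg), and tested by maximal electroshock. Four rats per compound, scored at 0.25, 0.5, 1, 2 and 4 h as the number of rats protected out of 4.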

Mus musculus [11] = experiment: Compound was tested for anticonvulsant activity after intraperitoneal injection into mice by using scPTZ screen test after 1 hr; type: functional; conditions: ip; in short: as §1
Rattus norvegicus [12] = experiment: Compound was tested for anticonvulsant activity after Oral Administration into Rats by using MES screen test after 2h,dose 12.5 mg/kg; number of rats out of four which were protected; type: functional; in short: as §2
Rattus norvegicus [13] = experiment: Compound was tested for anticonvulsant activity after Oral Administration into Rats by using MES screen test after 4h,dose 50 mg/kg; number of rats out of four which were protected; type: functional; in short: as §2
Rattus norvegicus [14] = experiment: Compound was tested for anticonvulsant activity after Oral Administration into Rats by using MES screen test after 2h,dose 50 mg/kg; number of rats out of four which were protected; type: functional; in short: as §2
Rattus norvegicus [15] = experiment: Compound was tested for anticonvulsant activity after Oral Administration into Rats by using MES screen test after 0.25h,dose 50 mg/kg; number of rats out of four which were protected; type: functional; in short: as §2
Rattus norvegicus [16] = experiment: Compound was tested for anticonvulsant activity after Oral Administration into Rats by using MES screen test after 0.5h,dose 50 mg/kg; number of rats out of four which were protected; type: functional; in short: as §2
Rattus norvegicus [17] = experiment: Compound was tested for anticonvulsant activity after Oral Administration into Rats by using MES screen test after 1h,dose 50 mg/kg; number of rats out of four which were protected; type: functional; in short: as §2
Rattus norvegicus [18] = experiment: Compound was tested for anticonvulsant activity after Oral Administration into rat by using MES screen test after 2 hr; type: functional; in short: as §3
[19] = Compound was tested for toxicity after oral administration in rat by using neurotoxicity screen test after 0.25-24 hr; type: organism-based; conditions: in vivo
In short: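 Rat neurotoxicity after oral dosing, observed at 0.25, 0.5, 1, 2, 4, 6, 8 and 24 h (8 h omitted for one compound).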

[20] = Protection index = TD50/ED50; type: ADME; conditions: read-out: PI
[21] = Partition coefficient (logP); type: physicochemical; conditions: octanol/water
In short: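 Partition between 1-octanol and buffer at pH 7.4, with solutions prepared in 1-octanol before buffer is added. Quantified by UV, using λmax and ε values measured in 1-octanol.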

Rattus norvegicus [22] = experiment: Compound was tested for anticonvulsant activity after Oral Administration into Rats by using MES screen test after 0.25h,dose 50 mg/kg; No activity was demonstarted; type: functional, organism-based; design: dose 50 mg/kg; in short: as §2
Rattus norvegicus [23] = experiment: Compound was tested for anticonvulsant activity after Oral Administration into Rats by using MES screen test after 0.5h,dose 12.5 mg/kg; No activity was demonstarted; type: functional, organism-based; design: dose 12.5 mg/kg; in short: as §2
Rattus norvegicus [24] = experiment: Compound was tested for anticonvulsant activity after Oral Administration into Rats by using MES screen test after 1h,dose 12.5 mg/kg; No activity was demonstarted; type: functional, organism-based; design: dose 12.5 mg/kg; in short: as §2
Mus musculus [25] = experiment: Toxicity after intraperitoneal injection into mice by using toxicity screen test after 0.5 hr; type: organism-based; conditions: in vivo, ip
In short: (§4)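 Mice injected intraperitoneally at 30, 100 and 300 mg/kg and examined 0.5 and 4 h afterwards. Each entry is the minimum dose giving activity (MES protection, scPTZ protection, or rotorod failure for neurotoxicity) in half or more of the mice. Activity is called absent if nothing occurs at 300 mg/kg.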

Mus musculus [26] = experiment: Compound was tested for toxicity after intraperitoneal injection into mice by using toxicity screen test after 4 hr; type: organism-based; conditions: in vivo, ip; in short: as §4
[27] = Compound was tested for toxicity after intraperitoneal injection into mice by using neurotoxicity screen test after 1 hr; type: organism-based; conditions: mouse, in vivo, ip; in short: as §1
Mus musculus [28] = experiment: Anticonvulsant activity after intraperitoneal injection into mice by using scPTZ screen test after 4 hr; type: functional
Rattus norvegicus [29] = experiment: Compound was tested for anticonvulsant activity after Oral Administration into Rats by using MES screen test after 0.25h,dose 12.5 mg/kg; number of rats out of four which were protected; type: functional; in short: as §2
[30] = Protection index = TD50/ED50 (MES); conditions: mouse, in vivo; read-out: PI

SMILES	Dose (Mus musculus [1]) [mg/kg]	Dose (Mus musculus [2]) [mg/kg]	Dose (Mus musculus [3]) [mg/kg]	ED50 (Mus musculus [4]) [mg/kg]	Activity (Rattus norvegicus [6])	Activity (Rattus norvegicus [7])	Activity (Rattus norvegicus [8])	Activity (Rattus norvegicus [9])	ED50 (Mus musculus [11]) [mg/kg]	Activity (Rattus norvegicus [12])	Activity (Rattus norvegicus [23])	Dose (Mus musculus [25]) [mg/kg]	Dose (Mus musculus [26]) [mg/kg]	also measured
NC(=O)N/N=C\c1ccc(Oc2cccc(F)c2F)cc1	100	100	300	45.8	No activity	4	3	4	> 350	4				TD50 at 2 h [5]: 293 mg/kg; ED50 (Rattus norvegicus [10]): 6.15 mg/kg
Cc1ccc(Oc2ccc(/C=N/NC(N)=O)cc2)cc1	30	100		14.7					88.6					TD50 at 2 h [5]: 204 mg/kg; Activity (Rattus norvegicus [13]): 4; Activity (Rattus norvegicus [14]): 4; Activity (Rattus norvegicus [15]): 3; Activity (Rattus norvegicus [16]): 4; Activity (Rattus norvegicus [17]): 4; ED50 (Rattus norvegicus [18]): 3.43 mg/kg; TD50 [19]: > 500 mg/kg; selectivity ratio [20]: 2.3
NC(=O)N/N=C/c1ccc(Oc2ccccc2)cc1	100	300												logP [21]: 2.66; Activity (Rattus norvegicus [13]): 4; Activity (Rattus norvegicus [14]): 4; Activity (Rattus norvegicus [22]): No activity; Activity (Rattus norvegicus [16]): 3; Activity (Rattus norvegicus [17]): 4
C/C(=N/NC(N)=O)c1ccc(Sc2ccc(C)cc2)cc1	100	100	100		No activity	4				3	No activity			Activity (Rattus norvegicus [24]): No activity
N=C(N)N/N=C/c1ccc(Oc2ccc(F)cc2)cc1	300	30	30		No activity	2				1	No activity	100	100	Activity (Rattus norvegicus [24]): No activity
NC(=O)N/N=C/c1ccc(Oc2ccc(F)cc2)cc1	30	100		12.9					> 54					logP [21]: 1.91; TD50 at 1 h [27]: 108 mg/kg; Activity (Rattus norvegicus [13]): 4; Activity (Rattus norvegicus [14]): 4; Activity (Rattus norvegicus [15]): 2; Activity (Rattus norvegicus [16]): 4; Activity (Rattus norvegicus [17]): 4; TD50 [19]: > 500 mg/kg
CCCCc1ccc(Oc2ccc(/C=N/NC(N)=O)cc2)cc1	300	100			No activity	2				1	No activity		300	Activity (Rattus norvegicus [24]): No activity
NC(=O)N/N=C/c1ccc(Oc2ccc(F)cc2Cl)cc1	30	30		13.1					> 68			100	300	TD50 at 1 h [27]: 62.5 mg/kg; Activity (Rattus norvegicus [13]): 4; Activity (Rattus norvegicus [14]): 4; Activity (Rattus norvegicus [15]): 4; Activity (Rattus norvegicus [16]): 4; Activity (Rattus norvegicus [17]): 4
NC(=O)N/N=C\c1ccc(Oc2ccc(-c3ccccc3)cc2)cc1		300			No activity	1				3	No activity		300	Dose (Mus musculus [28]): 300 mg/kg; Activity (Rattus norvegicus [24]): No activity
NC(=O)N/N=C/c1ccc(Oc2ccc3ccccc3c2)cc1	100	100				4		3		4	No activity			Dose (Mus musculus [28]): 300 mg/kg; Activity (Rattus norvegicus [29]): 1
C/C(=N/NC(N)=O)c1ccc(Oc2ccc(C)cc2)cc1	30	100	30	5.62	No activity	4	1	2	18.7	4				TD50 at 1 h [27]: 57.9 mg/kg; selectivity ratio [20]: 3.09; selectivity ratio [30]: 10.3
Cc1cc(I)ccc1Oc1ccc(/C=N/NC(N)=O)cc1	30	30				4	4	4		4		300	100	Activity (Rattus norvegicus [29]): 2
Cc1cc(Oc2ccc(/C=N/NC(N)=O)cc2)ccc1Cl	30	30	300			4	4	4		4		300	100	Activity (Rattus norvegicus [29]): 1
N#Cc1ccc(Oc2ccc(/C=N\NC(N)=O)cc2)cc1	30	30	30			4	4	4		4		300	100	Dose (Mus musculus [28]): 30 mg/kg; Activity (Rattus norvegicus [29]): 2
